The record followed here is ChEMBL document CHEMBL1148379 (J Med Chem, 2004).

Broadly, the Ki is a dissociation constant, usually derived from enzyme kinetics or from competition with a known ligand.

Assay [1] concerns the target Bifunctional dihydrofolate reductase-thymidylate synthase (Plasmodium falciparum K1, UniProt P13922, C59R/I164L/S108N). Kind of assay: Inhibitory activity against triple mutant dihydrofolate reductase (C59R S108N I164L DHFR).
For assay [2], the target named is Bifunctional dihydrofolate reductase-thymidylate synthase (Plasmodium falciparum K1) (UniProt P13922). As to the kind of experiment: Inhibitory activity against quadruple mutant dihydrofolate reductase (N51I C59R S108N I164L DHFR), relative to trimethoprim. The method in brief: (§1)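 Wild-type and mutant P. falciparum DHFR expressed in E. coli BL21(DE3)pLysS. Ki calculated assuming inhibitors compete with substrate at the active site.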
Sequence of Bifunctional dihydrofolate reductase-thymidylate synthase (Plasmodium falciparum K1) (P13922 whole entry, looked up): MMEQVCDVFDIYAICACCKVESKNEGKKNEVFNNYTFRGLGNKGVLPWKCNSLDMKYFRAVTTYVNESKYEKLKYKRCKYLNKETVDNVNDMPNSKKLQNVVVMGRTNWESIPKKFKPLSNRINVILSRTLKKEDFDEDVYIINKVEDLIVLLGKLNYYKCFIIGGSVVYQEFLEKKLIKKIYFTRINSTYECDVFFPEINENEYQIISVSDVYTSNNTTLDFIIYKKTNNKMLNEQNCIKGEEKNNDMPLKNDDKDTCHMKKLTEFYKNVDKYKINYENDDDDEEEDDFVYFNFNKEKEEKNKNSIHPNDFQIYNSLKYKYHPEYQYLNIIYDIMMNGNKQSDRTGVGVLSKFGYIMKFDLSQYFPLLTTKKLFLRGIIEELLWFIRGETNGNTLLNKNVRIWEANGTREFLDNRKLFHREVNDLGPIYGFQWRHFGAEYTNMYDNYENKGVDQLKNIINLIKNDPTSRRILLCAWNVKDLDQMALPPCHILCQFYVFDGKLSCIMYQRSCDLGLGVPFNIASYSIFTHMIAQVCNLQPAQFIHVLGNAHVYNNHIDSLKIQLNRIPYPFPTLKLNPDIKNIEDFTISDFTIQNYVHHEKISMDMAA

Assay [3] has the same target. As to the kind of experiment: Inhibitory activity against triple mutant dihydrofolate reductase (C59R S108N I164L DHFR), relative to trimethoprim. The method in brief: as §1
Assay [4] has the same target. As to the kind of experiment: Inhibitory activity against double mutant dihydrofolate reductase (C59R S108N DHFR), relative to trimethoprim. The method in brief:
as §1

Assay [5] deals with Bifunctional dihydrofolate reductase-thymidylate synthase (Plasmodium falciparum K1, UniProt P13922, C59R/I164L/N51I/S108N). As to the kind of experiment: Inhibitory activity against quadruple mutant dihydrofolate reductase (N51I C59R S108N I164L DHFR).
Sequence of Bifunctional dihydrofolate reductase-thymidylate synthase (Plasmodium falciparum K1, UniProt P13922, C59R/I164L/N51I/S108N) (P13922 whole entry, looked up, stated change not applied): as the sequence (P13922 whole entry, looked up) above
Assay [6] addresses Bifunctional dihydrofolate reductase-thymidylate synthase (Plasmodium falciparum K1) (UniProt P13922). Kind of assay: Inhibitory activity against wild-type dihydrofolate reductase (S108N DHFR), relative to trimethoprim. An outline of the steps:
as §1

The target of assay [7] is Bifunctional dihydrofolate reductase-thymidylate synthase (Plasmodium falciparum K1, UniProt P13922). Kind of assay: Inhibitory activity against double mutant dihydrofolate reductase (C59R+S108N DHFR).
Sequence of Bifunctional dihydrofolate reductase-thymidylate synthase (Plasmodium falciparum K1, UniProt P13922) (P13922 whole entry): as the sequence (P13922 whole entry, looked up) above

Sequence of Bifunctional dihydrofolate reductase-thymidylate synthase (Plasmodium falciparum K1, UniProt P13922, C59R/I164L/S108N) (P13922 whole entry, looked up, stated change not applied): as the sequence (P13922 whole entry, looked up) above

Take `COc1cc(Cc2cnc(N)nc2N)ccc1OCCCc1ccccc1`: the Ki in assay [1] stood at 3100 nM; in assay [5], 1120 nM. The Relative activity is 0.17 in assay [2], 0.54 in assay [3], 0.33 in assay [4] and 0.17 in assay [6].
Consider `CCCCCCCOc1cc(Cc2cnc(N)nc2N)ccc1OC`, for which the Ki was determined as 292 nM in assay [1], 445 nM in assay [5] and 104 nM in assay [7]. Besides, the Relative activity in assay [2] stood at 0.1; in assay [3], 0.05; in assay [4], 0.4; in assay [6], 0.3.
`CCOc1cc(Cc2cnc(N)nc2N)ccc1OCCCc1ccccc1`: the figures for the Ki in assay [1], in assay [5] and in assay [7] were 374 nM, 525 nM and 10.6 nM, respectively. The Relative activity is 0.08 in assay [2], 0.06 in assay [3], 0.08 in assay [4] and 0.1 in assay [6].
`COc1ccc(Cc2cnc(N)nc2N)cc1OCc1ccccc1`: the Ki in assay [1] worked out at 630 nM; in assay [5], 1130 nM; in assay [7] it was 143 nM. The Relative activity was 0.2 in assay [2], 0.11 in assay [3], 0.6 in assay [4] and 0.7 in assay [6].
In the case of `CCc1nc(N)nc(N)c1Cc1ccc(OCc2ccccc2)c(OC)c1`, the Ki in assay [1] came out at 3740 nM; in assay [5], 732 nM; in assay [7], 60.1 nM. The Relative activity in assay [2] amounted to 0.11; in assay [3], 0.66; in assay [4] it was 0.25; in assay [6], 0.3.
Regarding `CCCCCOc1cc(Cc2cnc(N)nc2N)ccc1OC`, the inhibitory constant (Ki) was 253 nM in assay [1], 444 nM in assay [5] and 134 nM in assay [7]. Also, the Relative activity came to 0.1 in assay [2], 0.04 in assay [3], 0.5 in assay [4] and 0.2 in assay [6].
Take `CCCOc1cc(Cc2cnc(N)nc2N)ccc1OC`: the values for the Ki in assay [1], in assay [5] and in assay [7] were 144 nM, 920 nM and 52.1 nM, respectively. In addition, the Relative activity is 0.1 in assay [2], 0.03 in assay [3], 0.2 in assay [4] and 0.2 in assay [6].
`CCCCOc1cc(Cc2cnc(N)nc2N)ccc1OC`: the Ki worked out at 772 nM in assay [1], 1030 nM in assay [5] and 194 nM in assay [7]. Further, the Relative activity in assay [2] worked out at 0.2; in assay [3] it was 0.1; in assay [4], 0.8; in assay [6] it was 0.2.
Take `COc1cc(Cc2cnc(N)nc2N)ccc1OCCCOCCCOc1ccccc1`: the inhibition constant Ki in assay [1] was determined as 425 nM; in assay [5] it was 2190 nM; in assay [7] it was 154 nM. The Relative activity stood at 0.33 in assay [2], 0.07 in assay [3], 0.63 in assay [4] and 0.18 in assay [6].
Regarding `COc1cc(Cc2c(C)nc(N)nc2N)ccc1OCc1ccccc1`, the Ki stood at 66.3 nM in assay [1], 93.4 nM in assay [5] and 89.5 nM in assay [7]. Moreover, the Relative activity in assay [2] came out at 0.01; in assay [3] it was 0.01; in assay [4] it was 0.4; in assay [6], 0.3.
On to `CCCCCOc1ccc(Cc2cnc(N)nc2N)cc1`, for which the values for the Ki in assay [1], in assay [5] and in assay [7] were 539 nM, 915 nM and 137 nM, respectively. Further, the Relative activity in assay [2] was 0.1; in assay [3], 0.1; in assay [4] it was 0.6; in assay [6] it was 0.8.
For `CCOc1cc(Cc2cnc(N)nc2N)ccc1OCCCOc1ccccc1`, the inhibition constant Ki in assay [1] was 166 nM; in assay [5], 770 nM; in assay [7], 47.7 nM. Moreover, the Relative activity worked out at 0.12 in assay [2], 0.03 in assay [3], 0.2 in assay [4] and 0.06 in assay [6].
Regarding `CCOc1cc(Cc2cnc(N)nc2N)ccc1OCCCOCCCOc1ccccc1`, the Ki turned out to be 314 nM in assay [1], 937 nM in assay [5] and 46.9 nM in assay [7]. The Relative activity in assay [2] came out at 0.14; in assay [3], 0.06; in assay [4] it was 0.19; in assay [6], 0.22.
In the case of `CCCCCOc1ccc(Cc2cnc(N)nc2N)cc1OCC`, the Ki was found to be 1160 nM in assay [1], 902 nM in assay [5] and 46.6 nM in assay [7]. For the same molecule, the Relative activity was 0.1 in assay [2], 0.2 in assay [3], 0.2 in assay [4] and 0.1 in assay [6].
Consider `Nc1ncc(Cc2ccc(OCCCc3ccccc3)cc2)c(N)n1`, for which the Ki was determined as 3040 nM in assay [1], 801 nM in assay [5] and 58.1 nM in assay [7]. The Relative activity was 0.12 in assay [2], 0.54 in assay [3], 0.44 in assay [4] and 0.57 in assay [6].
Consider `CCCOc1ccc(Cc2cnc(N)nc2N)cc1`, for which the Ki in assay [1] is 1090 nM; in assay [5], 1520 nM; in assay [7], 211 nM. For the same molecule, the Relative activity in assay [2] was 0.2; in assay [3], 0.2; in assay [4], 0.9; in assay [6], 1.5.
For `COc1ccc(Cc2cnc(N)nc2N)cc1OC` [DIAVERIDINE], the Ki worked out at 2650 nM in assay [1], 13900 nM in assay [5] and 235 nM in assay [7]. Further, the Relative activity in assay [2] amounted to 2.1; in assay [3] it was 0.5; in assay [4] it was 1; in assay [6] it was 1.1.
Regarding `COc1cc(Cc2cnc(N)nc2N)ccc1OCCCOc1ccccc1`, the values for the Ki in assay [1], in assay [5] and in assay [7] were 257 nM, 606 nM and 37.1 nM, respectively. The Relative activity in assay [2] came out at 0.09; in assay [3], 0.05; in assay [4] it was 0.15; in assay [6], 0.19.
As for `Nc1ncc(Cc2ccc(OCCCOCCCOc3ccccc3)cc2)c(N)n1`, the Ki in assay [1] was 264 nM; in assay [5], 1590 nM; in assay [7], 108 nM. For the same molecule, the Relative activity in assay [2] came to 0.24; in assay [3], 0.05; in assay [4], 0.45; in assay [6], 0.68.
Take `CCCOc1cc(Cc2c(N)nc(N)nc2CC)ccc1OCc1cc(OC)c(OC)c(OC)c1`: the Ki in assay [1] was 154 nM; in assay [5], 693 nM; in assay [7], 48.7 nM. Besides, the Relative activity in assay [2] was found to be 0.1; in assay [3] it was 0.03; in assay [4], 0.2; in assay [6], 0.17.
As to `CCCCCCCOc1ccc(Cc2cnc(N)nc2N)cc1`, the Ki in assay [1] stood at 2210 nM; in assay [5], 1380 nM; in assay [7] it was 196 nM. In addition, the Relative activity in assay [2] was found to be 0.2; in assay [3] it was 0.4; in assay [4] it was 0.8; in assay [6] it was 1.7.
In the case of `Nc1ncc(Cc2ccc(OCCCOc3ccccc3)cc2)c(N)n1`, the Ki in assay [1] was determined as 471 nM; in assay [5] it was 2260 nM; in assay [7] it was 170 nM. The Relative activity in assay [2] was 0.34; in assay [3], 0.08; in assay [4], 0.7; in assay [6] it was 0.63.
In the case of `COc1cc(Cc2cnc(N)nc2N)ccc1OCc1cc(OC)c(OC)c(OC)c1`, the results for the Ki in assay [1] and in assay [5] were 47.6 nM and 124 nM, respectively.
Consider `CCOc1ccc(Cc2cnc(N)nc2N)cc1OC`, for which the Ki amounted to 3540 nM in assay [1], 11800 nM in assay [5] and 187 nM in assay [7]. Further, the Relative activity in assay [2] is 1.8; in assay [3], 0.6; in assay [4] it was 0.8; in assay [6], 1.5.
Turning to `COc1ccc(Cc2cnc(N)nc2N)cc1`, the Ki in assay [1] is 3960 nM; in assay [5], 20500 nM; in assay [7], 464 nM. The Relative activity in assay [2] came to 3.1; in assay [3], 0.7; in assay [4], 1.9; in assay [6] it was 2.3.
